Consider 2 compounds from ChEMBL document CHEMBL1126753, “1-Carboranyl-3-(2-methylaziridino)-2-propanol. Synthesis, selective uptake by B-16 melanoma, and selective cytotoxicity toward cancer cells” (J Med Chem, 1993).

Experiment [1] has as its system B16. The experiment can be described thus: Boron incorporation into B-16 […] tumor cell after 24 hours. It is filed as functional. A digest of the protocol: (§1)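 Cells grown to confluence in 150-mm dishes (about 5.0 × 10⁶ cells/dish), then exposed to carrier (1.5 ppm carborane or 200 ppm BPA-HCl) in Eagle-MEM with 10% FCS at 37 °C. Cells were washed thrice in Ca-Mg-free PBS, scraped, digested in HClO₄–H₂O₂ for 1 h at 75 °C, and filtered. Boron was measured by ICP-AES, untreated-dish boron subtracted, and reported as μg/10⁶ cells; two replicates, SD.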

The test system of experiment [2] is B16. As to the kind of experiment: Boron incorporation into B-16 […] tumor cell after 2 hours. Type of experiment: functional. A digest of the protocol:
as §1

Another experiment deals with IMR-32. The experiment can be described thus: (§2) Inhibition of growth of IMR 32 human tumor cell line. Type of experiment: functional, cell-based. Put shortly:
(§3)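 1 × 10⁶ cells per 60-mm dish in Eagle-MEM plus 10% FCS, treated with 1, 2.5, 5, 10, 25, 50 or 100 ppm compound (DMSO vehicle) for 3 days at 37 °C in CO₂. Cells were washed with PBS, trypsinized and counted; the count is a percentage of untreated control, and IC50 is the concentration giving 50% of control cell number.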

The next experiment has as its system Tumor cell line. The description is as §2. Type of experiment: functional, cell-based. A digest of the protocol:
as §3

Experiment [3] relates to TIG-1-20. The experiment can be described thus: Boron incorporation into TIG-1-20 human fetal lung normal cell line after 2 hours. Type of experiment: functional. A digest of the protocol: as §1
Experiment [4] deals with TIG-1-20. The experiment can be described thus: Boron incorporation into TIG-1-20 human fetal lung normal cell line after 24 hours. Type of experiment: functional. Put shortly: as §1

With `CC1CN1CC(O)CC1CC1` (stereo not given), the Boron incorporation is 0.26 ug/10e6 with B16 [1], 0.25 µg in the experiment on B16 [2], 0.14 ug/10e6 in the experiment on TIG-1-20 [3] and 0.11 ug/10e6 in the experiment with TIG-1-20 [4]. The values for the IC50 in the experiment on IMR-32 and in the experiment on Tumor cell line were 8.2e-6 ppm g dm**-3 and 0.0000319 M mol/dm 3, respectively.
Take `NC(Cc1ccc(B(O)O)cc1)C(=O)O` (stereo not given): the Boron incorporation in the experiment with B16 [1] came out at 0.28 ug/10e6; with B16 [2], 0.22 ug/10e6; in the experiment with TIG-1-20 [3], 0.17 ug/10e6; with TIG-1-20 [4], 0.26 ug/10e6.
